The list is not random: actives were taken first. Their share in the collection is about 3.2%.
OX1R antag-1: antagonists of human orexin 1 receptor (OX1R); Orexin/Hypocretin receptor type 1 (Homo sapiens), O43613; OX1R-expressing cells, FRET antagonist read-out; inhibition, % at 6.6 µM; 330,000 tested, 1.8% active; AID 485270, 2010; in the data active = inhibition mostly above about 38%, no sharp cut-off; inactive = mostly below about 40%;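 also: 0% = agonist challenge alone and 100% = reference antagonist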
OX1R antag-2: OX1R (HCRTR1) antagonists, primary screen, fluorescence, CHO/OX1R cells, Fluo-8 calcium, orexin A; 330,000 tested, 0.43% active; Orexin/Hypocretin receptor type 1 (Homo sapiens), O43613; AID 434989, 2010; Fluo-8 calcium fluorescence; inhibition, % at 5 µM;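 active = inhibition above its plate's threshold, mean inhibition of all tested compounds on the plate plus 3 SD, cut at about 37% in these data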;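 also: 0% = orexin A challenge wells and 100% = SB-334867-A antagonist wells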
TRPML3 agonist: human TRPML3 channel agonists, primary screen, cell-based, HEK293 TRPML3-YFP, Fluo-8 calcium fluorescence, 3 µM. AID 1448, 2008. 220,000 tested, 0.29% active. activation, % at 3 µM. 100% = the carbachol control signal;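 active = activation above its plate's cutoff, the mean activation of the plate's test wells plus 3 SD, cut at about 12% in these data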;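 also: 0% = DMSO only wells and 100% = carbachol wells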
Target sequence (Q8TDD5 whole entry, looked up): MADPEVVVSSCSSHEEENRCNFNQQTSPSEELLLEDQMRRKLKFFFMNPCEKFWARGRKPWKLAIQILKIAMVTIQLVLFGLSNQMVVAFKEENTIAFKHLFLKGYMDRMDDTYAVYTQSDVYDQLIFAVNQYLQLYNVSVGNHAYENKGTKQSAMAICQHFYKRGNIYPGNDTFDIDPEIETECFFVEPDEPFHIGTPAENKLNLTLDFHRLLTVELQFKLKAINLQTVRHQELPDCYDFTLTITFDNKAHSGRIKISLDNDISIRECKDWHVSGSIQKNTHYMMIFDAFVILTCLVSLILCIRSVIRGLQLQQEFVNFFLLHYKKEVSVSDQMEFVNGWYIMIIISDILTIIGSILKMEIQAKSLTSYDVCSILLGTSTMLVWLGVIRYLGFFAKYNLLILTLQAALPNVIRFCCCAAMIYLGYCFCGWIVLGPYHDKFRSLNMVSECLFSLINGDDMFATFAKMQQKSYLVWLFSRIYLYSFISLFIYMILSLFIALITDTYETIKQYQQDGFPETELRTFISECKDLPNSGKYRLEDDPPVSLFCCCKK
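Material: HEK293 cells stably carrying human TRPML3-YFP; compound dosing: single dose, 3 µM final nominal compound, 0.3% DMSO final; incubation: 1-h 37 °C dye load, 5-s basal, 120-s post-compound reads; technique: Fluo-8 intracellular calcium fluorescence, excitation 470-495 nm, emission 515-575 nm; read-out basis: percent activation from peak-to-basal fluorescence ratio, scaled between DMSO and carbachol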
GPR7 antagonist: GPR7 receptor antagonists, primary screen, cell-based, fluorescence, single concentration; GPR7-expressing cells, fluorescence antagonist assay; Neuropeptides B/W receptor type 1 (Homo sapiens), P48145; inhibition, % at 4.4 µM; 290,000 tested, 1.1% active; in the data active = inhibition above about 16%, passing the limit was not always enough;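 also: cells stimulated with the agonist NPW; 0% = agonist with vehicle and 100% = vehicle without agonist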
CHO parental Ca: ATP-evoked calcium signal inhibitors, parental CHO, primary screen, counter-screen for OX1R antagonist project, cell-based, fluorescence, Fluo-8 calcium dye; parental CHO-K1, ATP-induced calcium, Fluo-8 fluorescence; inhibition, % at 5.6 µM; 330,000 tested, 0.63% active; AID 463079, 2010;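 active = inhibition above that plate's mean sample inhibition plus 3 SD, cut at about 26% in these data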;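 also: 0% = ATP-challenged DMSO wells and 100% = DMSO wells without ATP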
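Material: parental CHO cells / Compound: single nominal dose of 5.6 µM per compound / Signal: Fluo-8 fluorescence / Replicates: singlicate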
TRPN1 ag: zebrafish TRPN1 channel agonists, primary screen, cell-based, HEK293, calcium fluorescence. transient receptor potential cation channel N1 (TRPN1/NompC), Danio rerio. HEK293 zebrafish TRPN1-YFP, Fluo-8 calcium fluorescence; 100% = response to 87 µM carbachol. activation, % at 3 µM. 220,000 tested, 0.18% active;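 active = activation above its plate's cutoff, the mean activation of test wells on that plate plus 3 SD, cut at about 19% in these data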;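 also: 0% = DMSO alone and 100% = 87 µM carbachol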
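Assay system: Zebrafish TRPN1-YFP in HEK293 cells | Incubation: Dye loading 1 h at 37 °C, then 30 min room temperature | Measured by: Kinetic Fluo-8 fluorescence, ex 470-495, em 515-575 nm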
* = called active by the depositor; . = no result given.

SMILES | OX1R antag-1 | OX1R antag-2 | TRPML3 agonist | GPR7 antagonist | CHO parental Ca | TRPN1 ag
Cn1ncc(Cl)c1C(=O)Nc1sc2c(c1C(N)=O)CCC2 | 76.2* | 12.7 | 0.1 | -11.2 | -24.3 | 0.3
Cc1c(Cl)ccc2sc(NC(=O)C3CC3)nc12 | 43.5* | -20.3 | . | 4.2 | 3.2 | .
COc1cccc(/C=C2\SC(=S)N(NS(=O)(=O)c3ccccc3)C2=O)c1OC | 49.8* | -13.6 | . | -16.9 | -13.4 | .
O=c1/c(=C/c2ccccn2)sc2nc3ccccc3n12 | 13.4 | -9.3 | 0.6 | 3.9 | 1.2 | 0.4
CC1CCN(C(=O)C(C)Sc2nc(-c3ccccc3)cc(C(F)(F)F)n2)CC1 (centres undefined) | 10.5 | -30.3 | -0.7 | 1.4 | 30.3* | -2.1
CCNc1nc2nc3ccc(C)cn3c(=O)c2cc1C(=O)NCC1CCCO1 (centres undefined) | 63.6* | -22.6 | 0.7 | -4.3 | -17.2 | 2.0
O=C(NC1CCN(Cc2ccccc2)CC1)C1CCN(S(=O)(=O)c2cccc3cccnc23)CC1 | 13.6 | -6.1 | 0.3 | -2.0 | -18.5 | 2.0
CCN(CC)S(=O)(=O)c1ccc(Oc2ccc(S(=O)(=O)N(CC)CC)cc2)cc1 | 13.9 | 33.2 | 6.1 | -7.9 | 57.9* | 7.9
Cc1ccc(N)cc1NC(=O)CN1CCOCC1 | -1.2 | -22.2 | . | -10.0 | 0.3 | .
CCC(C)(CN(C)C)OC(=O)c1ccccc1 (centres undefined) | 11.0 | -14.9 | . | . | -2.8 | .
CCc1nc2ccc(C(=O)Nc3nnc(C)s3)cc2nc1CC | 15.9 | -14.0 | 1.0 | -7.3 | -20.3 | -0.5
Cc1ccccc1Sc1ccc(N)cn1 | 22.6 | 2.1 | . | . | 1.0 | .
O=C(Nc1nnc(-c2cccs2)o1)c1cccc(C(F)(F)F)c1 | 39.2 | 9.9 | 0.9 | 6.6 | 22.1 | 21.3*
CCCOC1CCCN(C(=O)c2cc(COc3c(F)cccc3F)on2)C1 (centres undefined) | 22.2 | -15.1 | . | -4.8 | -8.6 | .
Cc1cc(C)n(CC(=O)N/N=C/c2ccc([N+](=O)[O-])s2)n1 | 57.9* | -10.1 | 1.2 | -3.4 | -4.4 | 2.6
O=C(Nc1cc([N+](=O)[O-])ccc1C(=O)NCCN1CCOCC1)c1ccccc1 | 75.4* | -5.5 | . | -10.7 | -10.4 | .
COc1ccc(OC)c2c1sc(=NC(=O)c1ccco1)n2C | 21.3 | -25.1 | -0.1 | -6.2 | -0.9 | -0.3
O=C(Nc1cccc(S(=O)(=O)N2CCCCC2)c1)C1CCCN1S(=O)(=O)c1ccccc1F (centres undefined) | 27.9* | 25.4 | . | . | -12.3 | .
O=C(c1ccco1)N1CCN(C(=O)C2Cc3ccccc3CN2S(=O)(=O)c2ccc(F)cc2)CC1 (centres undefined) | 1.4 | -16.9 | 0.6 | 15.1 | -19.8 | 0.3
Cc1cc(C)c(C(=O)COC(=O)Cn2c(C)csc2=O)cc1C | 50.1 | -30.4 | . | -3.6 | -18.6 | .
Cc1ccc(S(=O)(=O)Nc2ccc(SC(F)F)cc2)c(C)c1 | -12.0 | 1.6 | 0.1 | -13.4 | 42.8* | -2.2
CC1Cc2ccccc2N1C(=O)COC(=O)c1ccc([N+](=O)[O-])o1 (centres undefined) | 39.6* | 4.9 | . | . | -5.3 | .
CCC(C)n1c(SCC(=O)NC2CCCC2)nc2ccccc2c1=O (centres undefined) | 30.3 | -26.8 | . | . | -27.7 | .
COCCCNC(=O)CN1C(=O)/C(=C/c2ccccc2C)Sc2ccccc21 | 46.7 | -13.7 | 0.8 | -14.2 | -10.7 | -1.3
Nc1n[nH]c2cc(=O)n(-c3ccc(Cl)cc3)nc12 | 46.2* | -0.6 | 0.9 | -9.2 | -6.9 | -0.2
SMILES | OX1R antag-1 | OX1R antag-2 | TRPML3 agonist | GPR7 antagonist | CHO parental Ca | TRPN1 ag
COc1ccc2[nH]c3c(c2c1)CCN1C(=O)C(CC(=O)NCc2ccc(OC)c(OC)c2)C[C@H](C(=O)N2CCCCC2)[C@@]31CCc1ccccc1 (some centres undefined) | 4.3 | -20.7 | . | . | -23.5 | .
COc1ccc(N2CCN(C(=O)Nc3ccccc3C)CC2)cc1 | 12.3 | -1.7 | 0.8 | -1.6 | 0.7 | 0.2
O=C(CN(c1cccc(C(F)(F)F)c1)S(=O)(=O)c1ccc(Cl)c([N+](=O)[O-])c1)NCc1ccccc1 | 20.4 | 21.5 | 0.6 | 40.9* | 17.0 | -0.6
O=C(CN1CCNCC1)NCCSc1ccc(Cl)cc1 | 7.8 | -31.3 | 0.7 | -5.7 | -12.9 | 0.6
Clc1ccc2c(N/N=C/c3ccc(Br)cc3)ccnc2c1 | 15.4 | 7.7 | 1.1 | -4.0 | 49.1* | -0.2
NC(=O)C1CCN(C(=O)COc2ccc3ccc(=O)oc3c2)CC1 | 12.4 | -10.6 | . | -7.3 | -7.4 | .
CC(C)OC(=O)NCCOC(=O)Nc1ccc(Cl)c(Cl)c1 | 38.1 | 40.5 | 0.1 | 2.5 | 50.2* | -1.3
Cc1sc2nc3ccc(N4CCCC4)nn3c(=O)c2c1C | 48.4* | -15.4 | 1.2 | -6.0 | 0.7 | 1.4
Cc1ccc(S(=O)(=O)NN2C(=O)/C(=C/c3cccn3C)SC2=S)cc1 | 7.8 | -9.4 | 0.1 | -3.4 | -6.1 | 3.7
Cc1cc(/C=N/NC(N)=S)c(O)c(/C=N/NC(N)=S)c1 | 45.1 | -4.1 | 15.8* | -0.2 | -3.0 | 41.2*
CCS(=O)(=O)Nc1cccc(C2=NN(S(=O)(=O)CC)C(c3cccs3)C2)c1 (centres undefined) | 24.2 | -10.6 | . | -0.8 | 2.8 | .
Cc1ccc(S(=O)(=O)N(CCC(=O)NCc2ccccc2F)c2ccccc2)cc1 | 25.5* | -5.9 | . | . | -18.5 | .
COc1ccccc1CNC(=O)c1ccccc1OC | 12.1 | -24.1 | 1.0 | 4.7 | -13.6 | 0.3
CCCN1C(=O)C(=O)c2cc(Cl)ccc21 | 49.2* | 3.0 | . | . | -11.4 | .
CCC(C)c1ccc(C(C)NC(=S)NCc2ccc(F)cc2)cc1 (centres undefined) | 13.7 | 9.2 | . | -10.4 | 18.3 | .

Assay outcomes as filed in PubChem.
